Source: PubChem BioAssay
Shown are actives, neighbours in structure and some others; about 2.5% of the full set was active somewhere.
Env fusion inh: blocks HIV Env-driven cell-cell fusion; HeLa-JRFL Env/CEM21 cell fusion, luciferase; inhibition, % at 12.3 µM; 360,000 compounds, 1.1% hits;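 active = mean replicate inhibition score of at least 50 and every replicate individually at or above 50; inconclusive = only one of the two criteria met; inactive = mean below 50 and not all replicates reaching 50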;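 also: 0% = plate neutral controls and 100% = maraviroc near 300 nM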
EWS-Fli inh: inhibitors of EWS/Fli oncoprotein transcriptional activity; A673 NR0B1-luciferase reporter, viability-normalised; AID 651661; inhibition, % at 12.6 µM; 350,000 compounds, 0.67% hits;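 active = mean inhibition of at least 50% after viability correction, with every replicate also passing that limit; inconclusive = mean reaches 50% but only one of two replicates passes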;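 also: firefly luciferase signal divided by Alamar Blue viability fluorescence both relative to DMSO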
AF4-AF9 inh: MLL-AF4/AF9 protein interaction inhibition; P42568; AlphaScreen, biotin-AF4 peptide binding to FLAG-AF9; inhibition, % at 10 µM; 350,000 compounds, 0.47% hits;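 active = every replicate reaching a set inhibition limit, whatever the replicate mean, cut at about 25% in these data; inconclusive = mean inhibition reaches that limit but some replicates miss it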;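 also: 0% = plate neutral control median and 100% = total signal loss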
Target sequence (P42568 whole entry, looked up): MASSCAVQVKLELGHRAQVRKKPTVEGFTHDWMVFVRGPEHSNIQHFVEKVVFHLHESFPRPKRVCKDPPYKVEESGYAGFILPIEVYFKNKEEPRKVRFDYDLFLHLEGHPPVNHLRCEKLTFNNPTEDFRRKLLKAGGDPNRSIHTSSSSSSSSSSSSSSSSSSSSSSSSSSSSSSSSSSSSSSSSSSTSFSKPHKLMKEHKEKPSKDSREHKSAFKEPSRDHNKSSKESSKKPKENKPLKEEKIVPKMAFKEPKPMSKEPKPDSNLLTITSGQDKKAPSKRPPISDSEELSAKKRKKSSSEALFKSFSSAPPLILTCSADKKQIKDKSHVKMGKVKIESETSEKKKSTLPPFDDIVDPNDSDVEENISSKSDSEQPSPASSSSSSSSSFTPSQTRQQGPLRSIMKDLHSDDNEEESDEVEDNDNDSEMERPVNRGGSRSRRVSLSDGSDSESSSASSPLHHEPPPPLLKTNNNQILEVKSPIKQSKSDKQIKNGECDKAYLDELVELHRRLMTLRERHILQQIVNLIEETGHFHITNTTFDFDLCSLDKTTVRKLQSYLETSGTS
N-glyco inh: N-linked glycosylation inhibition | D54 ERlucT glycosylation luciferase reporter, 24 h; percent of 100 nM tunicamycin response | reporter increase, % at 12.5 µM | 360,000 compounds, 0.23% hits | AID 588692;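 active = mean luciferase reporter signal, scaled so untreated is 0 and the glycosylation-blocking control 100, at or above a set limit in every replicate; inconclusive = mean reaches the limit but not every replicate does; inactive = mean below the limit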;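 also: luciferase carries N-glycosylation sites so blocking glycosylation raises the light; 0% = median of neutral control wells and 100% = median of 100 nM tunicamycin wells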
PAX8 inh HTS: lowers PAX8-driven luciferase in RMG-I cells | RMG-I TPO-luciferase reporter, SteadyGlo, 24 h | inhibition, % at 12.6 µM | 360,000 compounds, 1.2% hits;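 active = mean replicate inhibition at least 60% with every replicate also reaching 60%; inconclusive = only one of the two criteria is met; inactive = mean below 60% and not all replicates reaching 60%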;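 also: luciferase light reporting Pax8 driven TPO promoter activity; plate controls were median of neutral control wells for no effect and mitoxantrone controls for full effect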
FN deposit inh: fibronectin deposition inhibition | AH1F fibroblasts, Alexa488-fibronectin deposition fluorescence, overnight | inhibition, % at 12.6 µM | 350,000 compounds, 0.086% hits | AID 743247;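 active = mean inhibition across replicates of 30% or more, regardless of how many single replicates reach that level; inconclusive = mean under 30% yet at least half of replicates reach 30%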;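 also: positive control wells lacked labelled fibronectin entirely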
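Material – AH1F fibroblast monolayer, labelled fibronectin deposition · Reagent – labelled fibronectin 24 nM · Timing – 1 h adhesion, overnight exposure · Measured by – fluorescence at 485 nm excitation, 525 nm emission · Read-out – inhibition of fibronectin deposition signal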
The depositor's hits bear a star; ? = inconclusive; nt = no result shown; [ ] = dose if it differs, or a comment.

SMILES | Env fusion inh | EWS-Fli inh | AF4-AF9 inh | N-glyco inh | PAX8 inh HTS | FN deposit inh
COc1ccc(OC)c(NC(=O)Nc2nc(C(N)CCc3ccccc3)cs2)c1 (stereo not drawn) | -43 | 22 | 28* | -11 | 18 | nt
C/C(=N\NC(=O)C(c1ccccc1)c1ccccc1)c1ccccn1 | 12 | nt | nt | -17 | 77* | 11
CO[C@@H]1CN(C)C(=O)c2cc(NC(=O)Nc3ccccc3)ccc2OC[C@@H](C)N(C(=O)CN(C)C)C[C@H]1C | nt | -4 | 1 | nt | nt | 3
Cc1ccccc1CCN(C(=O)c1csnn1)C(C(=O)NC1CCCC1)c1ccncc1 (stereo not drawn) | 79* | 2 | 0 | -1 | 5 | 3
Cc1ccc(C(=O)O)cc1N1C(=O)c2cccc3c([N+](=O)[O-])ccc(c23)C1=O | 7 | 17 | -13 | 7 | -1 | -14
COc1ccccc1C1=NNC(=Nc2cccc(S(=O)(=O)N(C)C)c2)SC1 | 41 | 41 | 1 | -1 | 84* | 4
CCc1ccc(NC(=O)Cn2c3[n+](c4c(F)c(F)ccc42)CCCCC3)cc1 | 10 | 12 | 3 | 1 | 76* | 8
CC(C)CC#Cc1cnc2c(c1)C(=O)N([C@H](C)CO)C[C@H](C)[C@@H](CN(C)Cc1cncnc1)O2 | 0[16.7 µM] | 1 | 2 | nt | nt | 0
CCOc1ccc(NS(=O)(=O)c2ccc(C(=O)N(C)CCc3ccc(OC)c(OC)c3)cc2)cc1 | 89* | -3 | 1 | -1 | 0 | 3
COc1ccc(Nc2ccc(OC)cc2)cc1 | 15 | -86 | 81* | -1 | -117 | 11
COc1cc(OC)cc(C(=O)NCC(=O)OCC(=O)c2cc(C)n(Cc3ccco3)c2C)c1 | -4 | 2 | 3 | 1 | 92* | -5
Cc1ccc(-c2nnc(-c3ccccc3)c(-c3ccccc3)n2)cc1 | 5 | 1 | 5 | -3 | 20 | 3
CC(C)(C)S(=O)N1Cc2cc(C(=O)Nc3ccc(-c4ccccc4)cc3)nc(-c3cccc(-c4cc5ccccc5o4)c3)c2[C@@H]1CCO (stereo partly drawn) | 5 | -4 | 1 | -7 | 16 | 0
CC(c1nc2ccccc2c(=O)[nH]1)N(C)CCOc1ccc(Cl)cc1 (stereo not drawn) | 97* | 0 | 9 | -1 | 7 | 2
COC(=O)c1ccc2c(c1)C(NC(C)=O)CCc1cc(OC)c(OC)c(OC)c1-2 (stereo not drawn) | -2 | 46 | -6 | 8 | 85* | -16
C[C@@H]1CCCCO[C@H](CN(C)Cc2ccccc2)[C@@H](C)CN([C@H](C)CO)C(=O)c2cc(NC(=O)Nc3ccc(F)cc3)ccc2O1 | -1[16.7 µM] | -6 | 4 | nt | -6 | nt
Cc1ccc(S(=O)(=O)N(C)C[C@H]2Oc3ccc(NC(=O)CCCN(C)C)cc3CC(=O)N([C@@H](C)CO)C[C@H]2C)cc1 | nt | 1 | -2 | nt | -4 | nt
O=C1CCCc2nc(N3CCN(c4ccccc4)CC3)ncc21 | -71 | nt | nt | 0 | -6 | nt
CCCNC(=O)[C@@H]1[C@@H](CO)[C@@H]2Cn3c(ccc(C4=CCCC4)c3=O)[C@H]1N2CCC(F)(F)F | nt | -8 | 0 | nt | -21 | nt
COc1ccc(/C=C/C(=O)c2cc(F)ccc2OC(=O)c2ccccc2C)cc1OC | -72 | ? | 9 | 4 | 91* | -43
CCC(=O)Nc1cc(C(=O)O)ccc1S(=O)(=O)c1ccc(C)cc1 | nt | -4 | -6 | 2 | 64* | 0
CC(C)C[C@@]12C(=O)N(c3cccc(F)c3)C(=O)N1[C@H](c1ccc(Cl)cc1)[C@@H]1C(=O)N(C3CCCCC3)C(=O)[C@@H]12 | 95* | -3 | -10 | -3 | -12 | -1
C[C@@H]1CN([C@@H](C)CO)C(=O)c2cc(NC(=O)c3ccccc3)ccc2O[C@@H](C)CCCCO[C@@H]1CN(C)Cc1ccc(C(=O)O)cc1 | -6[16.7 µM] | -9 | -3 | nt | -13 | 3
NNC(=O)c1[nH]c2ccc(Br)cc2c1-c1ccccc1 | -25 | 15 | -6 | 3 | -10 | 4
C/C(=N\NC(=O)c1ccccc1Cl)c1ccccn1 | -23 | -22 | -4 | -17 | 2 | 4
SMILES | Env fusion inh | EWS-Fli inh | AF4-AF9 inh | N-glyco inh | PAX8 inh HTS | FN deposit inh
Cc1cc(N=Nc2ccc(C)c(N=Nc3cc(C)c(N)cc3N)c2)c(N)cc1N | -62 | -28 | 63* | -18 | 25 | -5
CCCCNC(=O)C1(C)CCC(=O)N1C1CCN(Cc2ccccc2)CC1 (stereo not drawn) | 64* | -13 | 2 | 0 | -5 | -6
COc1ccc(S(=O)(=O)N[C@H]2C=C[C@@H](CC(=O)N3CCN(c4ccccc4)CC3)O[C@@H]2CO)cc1 | 21[16.7 µM] | 3 | 0 | nt | -6 | nt
Cc1noc(C)c1S(=O)(=O)Nc1ccc2c(c1)CC(=O)N([C@@H](C)CO)C[C@H](C)[C@@H](CN(C)Cc1ccc(Cl)c(Cl)c1)O2 | 9[16.7 µM] | -5 | 3 | nt | 1 | -3
CC(C)C#Cc1cnc2c(c1)C(=O)N([C@H](C)CO)C[C@H](C)[C@@H](CN(C)C(=O)CN1CCOCC1)O2 | -8[16.7 µM] | 1 | -5 | nt | nt | 8
Oc1c(C(Nc2nc3ccccc3s2)c2ccco2)ccc2cccnc12 (stereo not drawn) | -70 | nt | nt | -14 | nt | 4
CCCN(CCC)S(=O)(=O)c1ccc(C(=O)Nc2ccc(OCC(=O)N3CCOCC3)cc2)cc1 | -14 | nt | nt | 40* | 38 | -3
Cc1ccc(-c2ccc([C@@H]3[C@H](CO)N4CCCCN(C(=O)c5ccc(F)cc5)C[C@@H]34)cc2)cc1 | nt | 3 | 11 | nt | 72* | 6
C[C@@H]1CN([C@H](C)CO)C(=O)c2cc(C3=CCCC3)cnc2O[C@@H]1CN(C)C(=O)NC1CCCC1 | -1[16.7 µM] | 6 | -22 | nt | nt | nt
c1cnc2ccc(C(c3nnnn3C3CCCCC3)N3CCCCC3)cc2c1 (stereo not drawn) | 105* | nt | nt | -1 | -18 | 7
CCCN1C[C@@H](C)[C@@H](OC)CN(C)C(=O)c2cc(NC(=O)c3cccc(OC)c3)ccc2OC[C@H]1C | nt | 0 | nt | nt | nt | 1
Cc1ccc(S(=O)(=O)N(C)C[C@H]2Oc3ccc(NC(=O)Cc4ccccc4)cc3C(=O)N([C@H](C)CO)C[C@@H]2C)cc1 | nt | 1 | -1 | nt | 84* | nt
COc1cccc(C(=O)Nc2ccc3c(c2)C(=O)N(C)C[C@H](OC)[C@@H](C)CN(CCc2ccccc2)[C@H](C)CO3)c1 | 55*[16.7 µM] | 9 | 1 | nt | 47 | 6
C[C@@H]1CCCCO[C@@H](CN(C)Cc2ccc(Cl)c(Cl)c2)[C@H](C)CN([C@@H](C)CO)C(=O)c2cc(NS(=O)(=O)c3ccccc3)ccc2O1 | 25[16.7 µM] | 10 | 4 | nt | 95* | nt
CN(CCc1ccccc1)C(=O)c1ccc(NC(=O)Cc2ccc(NC(=O)C3CCN(C(=O)c4ccccc4)CC3)cc2)cc1 | 0 | 18 | 31* | 0 | 1 | 10
CC(C)NC(=O)N(C)C[C@@H]1Oc2ccc(NC(=O)Cc3cn(C)c4ccccc34)cc2CC(=O)N([C@H](C)CO)C[C@H]1C | -10[16.7 µM] | nt | 0 | nt | 14 | 1
O=C(/C=C/c1cccc([N+](=O)[O-])c1)NCCSCc1ccc(Cl)cc1 | 23 | 58* | -7 | -2 | 2 | nt
COc1cc2c(oc(=O)c3cc(C)cc(OC)c32)c2c(C3OC(C)C(O)C(C)(O)C3O)ccc(O)c12 (stereo not drawn) | 56* | 37 | -1 | -2 | nt | 2
CCCn1c(CC)nc([N+](=O)[O-])c1S(=O)(=O)c1ccccc1 | 44 | nt | nt | 8 | 82* | 17
Cc1ccc(C(=O)NCCN2C3=NC[C@H](Cc4ccc(O)cc4)N3C[C@H]2Cc2ccc(O)cc2)cc1Br | -94 | 13 | 29* | 2 | -13 | -2
CC(C)NC(=O)Nc1ccc2c(c1)C(=O)N([C@@H](C)CO)C[C@@H](C)[C@H](CN(C)Cc1ccc3c(c1)OCO3)OCCCC[C@@H](C)O2 | 22[16.7 µM] | 2 | nt | nt | -6 | -3
Cc1nc(SCC(=O)Nc2nc3ccccc3s2)c(C#N)c(C)c1C | 63* | 87* | 0 | -23 | 108* | 15
